M1 ag – M1 muscarinic receptor agonists, primary screen, CHO-M1 cells, Fluo-4 calcium, agonist mode; Muscarinic acetylcholine receptor M1; Fluo-4 calcium fluorescence; stronger effect = higher value; B-score at 10 µM; actives 3% (n = 64,000); AID 626, 2007;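 active = fluorescence rise, raw or as B-score row- and column-corrected plate score, outside the 99.7% band of its plate's samples, either direction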
DAT uptake mod – changed hDAT dopamine uptake under cocaine IC80, either direction, primary screen, cocaine antagonist project, cell-based, LLC-PK1 hDAT, [14C]-dopamine uptake, MLSMR; AID 449768, 2010; B-score at 10 µM; LLC-PK1 hDAT cells, [14C]-dopamine uptake with cocaine IC80; actives deviate in either direction; Sodium-dependent dopamine transporter (Homo sapiens), Q01959; actives 1.3% (n = 110,000);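 active = Z score or B-score, a plate-position-corrected score, falls beyond the plate's 99.7% confidence bounds, in either direction; inactive = both scores lie inside the 99.7% bounds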;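 also: scored against the spread of the other compound wells on the same plate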
Jurkat tox 60K – cytotoxicity toward Jurkat T cells, primary screen, cytotoxicity control, cell-based, Jurkat E6.1, 60K MLSMR library. actives 1.2% (n = 56,000). AID 463, 2006. inhibition, % at 4 µM. Jurkat E6.1 viability, ATP luminescence, 48 h;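 active = inhibition above the mean inhibition of all tested compounds plus 3 SD, cut at about 28% in these data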
M1 antagonist – antagonists of rat M1 muscarinic receptor; B-score at 10 µM; actives 3.4% (n = 64,000); CHO-M1 cells, Fluo-4 calcium, ACh EC80 antagonist mode; stronger effect = lower value; AID 628, 2007; Muscarinic acetylcholine receptor M1 (Rattus norvegicus), P08482;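 active = calcium fluorescence response, raw or row-and-column corrected B-score, differing from the plate sample mean either way at a set confidence level, mostly lower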
Target sequence (P08482 whole entry, looked up): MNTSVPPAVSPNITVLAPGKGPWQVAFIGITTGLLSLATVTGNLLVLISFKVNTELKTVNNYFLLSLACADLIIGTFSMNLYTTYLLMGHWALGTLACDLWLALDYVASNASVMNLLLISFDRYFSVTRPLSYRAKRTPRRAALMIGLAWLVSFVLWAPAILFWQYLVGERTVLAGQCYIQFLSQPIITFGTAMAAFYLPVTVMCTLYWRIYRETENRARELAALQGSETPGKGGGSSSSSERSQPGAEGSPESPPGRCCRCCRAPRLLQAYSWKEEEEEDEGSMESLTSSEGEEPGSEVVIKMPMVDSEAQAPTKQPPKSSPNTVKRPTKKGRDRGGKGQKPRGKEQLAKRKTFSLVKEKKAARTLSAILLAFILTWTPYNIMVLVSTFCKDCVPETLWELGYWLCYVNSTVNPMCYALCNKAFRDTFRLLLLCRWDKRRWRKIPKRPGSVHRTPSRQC
HEK293 NFkB inh – inhibitors of PMA/ionomycin-induced NF-kB reporter, primary screen, antigen receptor NF-kB inhibitor project, cell-based, HEK-293 luciferase reporter, luminescence; HEK-293 NF-kB luciferase reporter; inhibition, % at 3 µM; actives 0.21% (n = 62,000); AID 465, 2006;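 active = inhibition above the mean of all tested compounds plus 3 SD, cut at about 40% in these data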;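 also: 0% = stimulated DMSO wells and 100% = 10 µM reference inhibitor 5653914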
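Timing: 1 h pretreatment, 16 h stimulation, 37 °C; system: HEK-293 cells with stable firefly luciferase reporter driven by four HIV NF-kB elements; doses: 3 µM once, 0.30% DMSO; measured by: luciferase luminescence; control set: DMSO and 10 µM reference inhibitor; repeats: single test; reagent: PMA plus ionomycin mix as NF-kB-activating stimulus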
D1 mod – D1 CRE-luciferase signal change, two-sided – cell-based, HEK293 D1, dopamine EC30, D1 allosteric modulator project, primary screen; D(1A) dopamine receptor (Homo sapiens), P21728; dopamine EC30 potentiation; actives deviate in either direction; B-score at 10 µM; actives 5.9% (n = 58,000); AID 641, 2007;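 active = luminescence count or its row- and column-corrected plate score outside the 99.7% band of the plate's sample wells, on either side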
M1 antag confirm – rat M1 muscarinic receptor antagonists, confirmation, CHO cells, Fluo-4 calcium, duplicate. shares compounds with M1 antagonist. ACh EC80 antagonism; stronger effect = lower value. calcium response (max-min fluorescence) at 10 µM. actives 43% (n = 1,700). AID 677, 2007;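 active = calcium response below the same-plate mean of wells given acetylcholine alone at its 80%-effect dose, minus 3 SD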;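 also: raw fluorescence intensity difference in arbitrary instrument units and not normalized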
mGluR4 antag – human mGluR4 response to M1 antagonist hits, M1 allosteric modulator project, cell-based, antagonist mode, secondary assay 1. actives 0.9% (n = 1,700). shares compounds with M1 antagonist. fluorescence response (max-min) at 10 µM. AID 678, 2007. CHO-mGluR4 calcium flux, Fluo-4 fluorescence, glutamate EC80; stronger effect = lower value;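 active = fluorescence response below the plate's average for near-maximal glutamate wells, less 3 SD of those wells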;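 also: raw unnormalized fluorescence span taken in the window right after glutamate addition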
* hit, by the source's call. Compounds with a hit are over-represented: about 7.6% of the library has one in this group of screens.

For COCCn1c(C)cc(C(=O)COC(=O)c2cc3c(s2)CCC3)c1C the results were M1 ag -0.29, DAT uptake mod 0.97, Jurkat tox 60K 3, M1 antagonist -2.3, HEK293 NFkB inh 15 and D1 mod -0.53.
`CSc1ccc(S(=O)(=O)N2CCN(Cc3ccc4c(c3)OCO4)CC2)cc1` gave M1 ag -0.16, DAT uptake mod 0.52, Jurkat tox 60K 4, M1 antagonist -2.1*, HEK293 NFkB inh 17, D1 mod -1, M1 antag confirm 440 and mGluR4 antag 208.
For Cc1ccc2nc(NC3=NCN(Cc4ccc5c(c4)OCO5)CN3)nc(C)c2c1 the results were M1 ag 0.022, Jurkat tox 60K 2, M1 antagonist -4.2*, HEK293 NFkB inh 10, D1 mod 0.13, M1 antag confirm 90* and mGluR4 antag 273.
`Cc1cc(C(=O)N2CCN(C(c3ccccc3)c3ccccc3)CC2)no1` gave M1 ag 0.14, DAT uptake mod 1.4, Jurkat tox 60K 9, M1 antagonist -3*, HEK293 NFkB inh 15, D1 mod 0.061, M1 antag confirm 301* and mGluR4 antag 198.
COc1cccc(OCC(O)CN2CCC(Cc3ccccc3)CC2)c1 (stereo not drawn) was read as M1 ag -1, DAT uptake mod -1.3, Jurkat tox 60K 0, M1 antagonist -2.2*, HEK293 NFkB inh 12, D1 mod -2.6, M1 antag confirm 347* and mGluR4 antag 219.
`C=CCNC(=O)C(C#N)c1nc2ccccc2nc1N1CCCCCC1` (stereo not drawn) gave M1 ag 1.6, DAT uptake mod -0.47, M1 antagonist -2.8*, M1 antag confirm 603 and mGluR4 antag 274.
Nc1nnnn1/N=C/C=C/c1ccccc1 was read as M1 ag -0.041, DAT uptake mod -0.94, Jurkat tox 60K -3, M1 antagonist 0.72, HEK293 NFkB inh 7 and D1 mod 0.23.
Screening COC(=O)c1ccccc1NC(=O)NCC1CCCO1 (stereo not drawn) returned M1 ag 0.0033, DAT uptake mod -0.014, Jurkat tox 60K 5, M1 antagonist -1.9*, HEK293 NFkB inh 15, D1 mod -0.6, M1 antag confirm 469 and mGluR4 antag 237.
For O=C1CC(c2ccc3c(c2)OCO3)c2cc3c(cc2N1)OCO3 (stereo not drawn) the results were M1 ag 0, DAT uptake mod -0.81, M1 antagonist 1.5 and HEK293 NFkB inh 12.
`CCCCNC(=O)C1CCN(Cc2ccccn2)CC1` gave DAT uptake mod 0.16.
For Cc1ccc(C)n1-n1c(C)nc2sc3c(c2c1=O)CCCCC3 the results were M1 ag -0.5, DAT uptake mod -0.42, Jurkat tox 60K 5, M1 antagonist -5.6*, HEK293 NFkB inh 15, M1 antag confirm 325* and mGluR4 antag 247.
CCc1nnc(NC(=O)c2ccc(S(=O)(=O)N3CCCCC3C)cc2)s1 (stereo not drawn) was read as M1 ag -0.28, DAT uptake mod 0.24, Jurkat tox 60K -4, M1 antagonist -0.11 and HEK293 NFkB inh 3.
Screening Cc1noc(C)c1S(=O)(=O)N1CCC(C(=O)N2CCN(c3ccc(F)cc3)CC2)CC1 returned M1 ag 0.036, DAT uptake mod -1.4, M1 antagonist -1.9*, HEK293 NFkB inh 9, D1 mod -0.038, M1 antag confirm 552 and mGluR4 antag 191.
`Cc1ccccc1N(CC(=O)NCCc1ccccc1)C(=O)c1ccc(N2CCCC2)nc1` gave M1 ag -0.95, DAT uptake mod 1.1, Jurkat tox 60K 3, M1 antagonist -4.6*, HEK293 NFkB inh 20, M1 antag confirm 667 and mGluR4 antag 241.
`CCC1Oc2ccccc2N(CC(=O)NCCN2CCc3ccccc3C2)C1=O` (stereo not drawn) gave M1 ag -1.4, DAT uptake mod -0.59, Jurkat tox 60K -3, M1 antagonist -1.7*, HEK293 NFkB inh 2, D1 mod -0.38, M1 antag confirm 583* and mGluR4 antag 198.
Screening COc1ccc(-c2ncc3ccccn23)cc1 returned M1 ag 0.75, DAT uptake mod -0.24, Jurkat tox 60K -5, M1 antagonist 0.42, HEK293 NFkB inh -16 and D1 mod -0.06.
Screening Cc1noc(C)c1COC(=O)c1cc(C)n(-c2ccccc2)c1C returned M1 ag 0.34, DAT uptake mod 0.14, Jurkat tox 60K 4, M1 antagonist -2.7*, HEK293 NFkB inh -1, D1 mod -0.7, M1 antag confirm 531 and mGluR4 antag 220.
Screening CCN1CCCC1CNC(=O)CSCc1nc(-c2ccccc2C)oc1C (stereo not drawn) returned M1 ag -0.3, DAT uptake mod 0.77, Jurkat tox 60K 2, M1 antagonist -3.7*, HEK293 NFkB inh -1, D1 mod -1.5, M1 antag confirm 308* and mGluR4 antag 242.
C=CCn1c(SCC(=O)Nc2cc(C)on2)nc2sc3c(c2c1=O)CCCC3 was read as DAT uptake mod 1.3.
`Cc1ccc(C(=O)NCCSC2CCCCC2)cc1S(=O)(=O)Nc1ccccc1` gave DAT uptake mod 1.2.
`CCc1c(C)sc(NC(=O)c2ccco2)c1C(=O)N1CCOCC1` gave M1 ag 2.5, DAT uptake mod -2.3, Jurkat tox 60K 3, M1 antagonist -0.4, HEK293 NFkB inh 15 and D1 mod 0.3.
